The nature of data set [1]: Metabolic stability in rat hepatocyte assessed as unbound intrinsic clearance at 1 uM incubated for 180 mins by LC-MS/MS analysis. The class given is ADME, cell-based. The conditions noted are these: hepatocytes, 3 h.
Data set [2] in a line: Metabolic stability in human liver microsomes assessed as unbound intrinsic clearance at 1 uM incubated for 30 mins by LC-MS/MS analysis. The class given is ADME, Microsome. The following applies: 0.5 h. Background: Microsomes from liver hold many membrane-bound enzymes, among them those of drug oxidation.
A short description of data set [3]: Metabolic stability in rat liver microsomes assessed as unbound intrinsic clearance at 1 uM incubated for 30 mins by LC-MS/MS analysis. The class given is ADME, Microsome. The following applies: 0.5 h.
The nature of data set [4]: Metabolic stability in human hepatocyte assessed as unbound intrinsic clearance at 1 uM incubated for 180 mins by LC-MS/MS analysis. The conditions noted are these: hepatocytes, 3 h. The class given is ADME, cell-based.
The nature of data set [5]: Half life in Sprague-Dawley rat at 0.1 mg/kg, iv measured upto 24 hrs by LC-MS/MS analysis. The class given is ADME, organism-based. The following applies: in vivo. An outline of the steps:
(§1)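 Male Sprague–Dawley rats (6–8 weeks), iv tail-vein bolus 0.1 mg/kg in PEG200/water 60/40, or oral gavage 5 mg/kg suspension in 0.5% MC after ≥12 h fast; plasma (Li-heparin) sampled to 24 h, n = 3 per route, LC-MS/MS; noncompartmental analysis.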

Data set [6] in a line: Volume of distribution at steady state in Beagle dog at 5 mg/kg, po or 0.1 mg/kg, iv measured upto 24 hrs by LC-MS/MS analysis. The class given is ADME, organism-based, Canis lupus familiaris. The following applies: in vivo.
A short description of data set [7]: Plasma clearance in Sprague-Dawley rat at 5 mg/kg, po or 0.1 mg/kg, iv measured upto 24 hrs by LC-MS/MS analysis. The class given is ADME, organism-based. The following applies: in vivo. An outline of the steps: as §1
The nature of data set [8]: Unbound clearance in Sprague-Dawley rat at 5 mg/kg, po or 0.1 mg/kg, iv measured upto 24 hrs by LC-MS/MS analysis. The class given is ADME, organism-based. The conditions noted are these: in vivo. The procedure, abridged: as §1
Data set [9] has as its target T1, Cytochrome P450 3A4 (Homo sapiens, UniProt P08684). Description: Induction of CYP3A4 in human hepatocytes assessed as mRNA at 10 uM after 72 hrs by qPCR analysis relative to rifampicin. The class given is ADME, cell-based, Hepatocyte. The procedure, abridged:
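Single-donor cryopreserved human hepatocytes, 0.1 × 10^6 cells/well, exposed to 10 μM compound (0.1% DMSO) in triplicate for 72 h with daily renewal; RNA RT-qPCR for CYP3A4 vs endogenous control, 2^-ΔΔCT relative to vehicle, expressed as % of 10 μM rifampicin.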
(In general: Real-time PCR tracks product formation cycle by cycle.)

Data set [10] in a line: Genotoxicity in Salmonella typhimurium by Ames test. The conditions noted are these: salmonella enterica subsp. enterica serovar typhimurium. The class given is toxicity.
Another data set deals with Sigma receptor (Homo sapiens, UniProt Q99720+Q5BJF2). The experiment in a line: Inhibition of human Sigma receptor. The class given is protein assay. An outline of the steps: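 Radioligand binding panel: displacement of cognate radioligand from human H1 or Sigma receptor, IC50 determined.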
A short description of data set [11]: Volume of distribution at steady state in Sprague-Dawley rat at 5 mg/kg, po or 0.1 mg/kg, iv measured upto 24 hrs by LC-MS/MS analysis. The class given is ADME, organism-based. The following applies: in vivo. An outline of the steps:
as §1

Data set [12] addresses T1, Cytochrome P450 3A4. Description: Inhibition of CYP3A4 in human liver microsomes using testosterone as substrate in presence of NADPH by LC/MS/MS analysis. The class given is ADME, Microsome.
Data set [13] can be described thus: Plasma protein binding in human at 5 uM measured after 4 hrs under shaking by LC-MS/MS analysis. The class given is ADME, cell-free. The following applies: read-out: PPB (converted). An outline of the steps: (§2)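 Equilibrium dialysis of compound 5 μM (0.5% DMSO) in plasma against PBS pH 7.4, 4 h at 37 °C with shaking; matrix-matched samples, acetonitrile precipitation, LC-MS/MS; % bound from plasma and buffer peak areas.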

Data set [14] can be described thus: Plasma protein binding in rat at 5 uM measured after 4 hrs under shaking by LC-MS/MS analysis. The class given is ADME, cell-free. The following applies: read-out: PPB (converted). The procedure, abridged:
as §2

A short description of data set [15]: Thermodynamic solubility of the compound in fasted simulated gastric fluid measured after 24 hrs by LC-MS/MS analysis. The class given is physicochemical. The following applies: read-out: Therm_solubility. An outline of the steps:
(§3)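 Solid compound at 1 mg/mL in fasted simulated gastric fluid or pH 7.4 buffer, stirred 24 h at room temperature, centrifuged and filtered, diluted and quantified by LC-MS/MS against standard curve.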

Data set [16] is described as follows: Metabolic stability in dog hepatocyte assessed as unbound intrinsic clearance at 1 uM incubated for 180 mins by LC-MS/MS analysis. The following applies: hepatocytes, 3 h. The class given is ADME, cell-based, Canis lupus familiaris.
The target in data set [17] is T1, Cytochrome P450 3A4. The experiment in a line: Inhibition of CYP3A4 in human liver microsomes using midazolam as substrate in presence of NADPH by LC/MS/MS analysis. The class given is ADME, Microsome.
Data set [18] can be described thus: Thermodynamic solubility of the compound at pH 7.4 measured after 24 hrs by LC-MS/MS analysis. The class given is physicochemical. The conditions noted are these: buffer, read-out: Therm_solubility. An outline of the steps: as §3
The nature of data set [19]: Apparent permeability from apical to basolateral side in MDCKII-MDR1 cells at 10 uM measured after 1 hr by LC-MS/MS analysis. The following applies: dog, MDCK-MDR1. The class given is ADME, cell-based, Canis lupus familiaris.
In data set [20] the target is Voltage-gated inwardly rectifying potassium channel KCNH2 (Homo sapiens, UniProt Q12809). Description: Inhibition of human ERG by manual patch clamp test. The class given is toxicity. A general note: The patch-clamp technique gives a direct electrical read-out from membranes.
Data set [21] is described as follows: Unbound clearance in Beagle dog at 5 mg/kg, po measured upto 24 hrs by LC-MS/MS analysis. The class given is ADME, organism-based, Canis lupus familiaris. The conditions noted are these: in vivo. An outline of the steps:
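Male Beagle dogs (n = 3), iv 10 min […], then after 3-day washout oral gavage 5 or 1 mg/kg in PEG400/0.5% MC or 0.5% MC after ≥12 h fast; jugular or cephalic blood (Li-heparin) to 24 h, plasma by LC-MS/MS.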

The nature of data set [22]: Plasma protein binding in dog at 5 uM measured after 4 hrs under shaking by LC-MS/MS analysis. The class given is ADME, cell-free, Canis lupus familiaris. The following applies: read-out: PPB (converted). The procedure, abridged:
as §2

Data set [23] is described as follows: Plasma clearance in Beagle dog iv measured upto 24 hrs by LC-MS/MS analysis.
The nature of data set [24]: Intestinal permeability across apical to basolateral side in human Caco-2 cells at 10 uM measured after 1 hr by LC-MS/MS analysis. The class given is ADME, cell-based. The conditions noted are these: read-out: permeability.
Data set [25] in a line: Half life in Beagle dog at 0.1 mg/kg, iv measured upto 24 hrs by LC-MS/MS analysis. The class given is ADME, organism-based, Canis lupus familiaris. The conditions noted are these: in vivo.
The nature of data set [26]: Clearance in Sprague-Dawley rat at 1 mg/kg, iv measured after 24 hrs by LC-MS/MS analysis. The class given is ADME, organism-based. The following applies: in vivo.

The structures appear in SMILES notation. Converted amounts (≈) assume the structure as drawn.

T1 sequence (P08684 whole entry): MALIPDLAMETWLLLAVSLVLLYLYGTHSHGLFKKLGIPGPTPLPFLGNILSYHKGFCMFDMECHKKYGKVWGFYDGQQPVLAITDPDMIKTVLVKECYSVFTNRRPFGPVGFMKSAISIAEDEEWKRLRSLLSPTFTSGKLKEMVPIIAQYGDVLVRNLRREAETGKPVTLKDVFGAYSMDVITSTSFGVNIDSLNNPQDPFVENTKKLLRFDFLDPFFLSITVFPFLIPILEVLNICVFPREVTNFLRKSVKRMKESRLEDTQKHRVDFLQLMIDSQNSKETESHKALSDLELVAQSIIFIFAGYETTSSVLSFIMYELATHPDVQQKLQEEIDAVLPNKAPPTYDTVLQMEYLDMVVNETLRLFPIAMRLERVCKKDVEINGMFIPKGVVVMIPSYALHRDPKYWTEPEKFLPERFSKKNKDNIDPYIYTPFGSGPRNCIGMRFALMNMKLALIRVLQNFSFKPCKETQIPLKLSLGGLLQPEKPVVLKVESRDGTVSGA
Sequence of Voltage-gated inwardly rectifying potassium channel KCNH2 (Q12809 whole entry): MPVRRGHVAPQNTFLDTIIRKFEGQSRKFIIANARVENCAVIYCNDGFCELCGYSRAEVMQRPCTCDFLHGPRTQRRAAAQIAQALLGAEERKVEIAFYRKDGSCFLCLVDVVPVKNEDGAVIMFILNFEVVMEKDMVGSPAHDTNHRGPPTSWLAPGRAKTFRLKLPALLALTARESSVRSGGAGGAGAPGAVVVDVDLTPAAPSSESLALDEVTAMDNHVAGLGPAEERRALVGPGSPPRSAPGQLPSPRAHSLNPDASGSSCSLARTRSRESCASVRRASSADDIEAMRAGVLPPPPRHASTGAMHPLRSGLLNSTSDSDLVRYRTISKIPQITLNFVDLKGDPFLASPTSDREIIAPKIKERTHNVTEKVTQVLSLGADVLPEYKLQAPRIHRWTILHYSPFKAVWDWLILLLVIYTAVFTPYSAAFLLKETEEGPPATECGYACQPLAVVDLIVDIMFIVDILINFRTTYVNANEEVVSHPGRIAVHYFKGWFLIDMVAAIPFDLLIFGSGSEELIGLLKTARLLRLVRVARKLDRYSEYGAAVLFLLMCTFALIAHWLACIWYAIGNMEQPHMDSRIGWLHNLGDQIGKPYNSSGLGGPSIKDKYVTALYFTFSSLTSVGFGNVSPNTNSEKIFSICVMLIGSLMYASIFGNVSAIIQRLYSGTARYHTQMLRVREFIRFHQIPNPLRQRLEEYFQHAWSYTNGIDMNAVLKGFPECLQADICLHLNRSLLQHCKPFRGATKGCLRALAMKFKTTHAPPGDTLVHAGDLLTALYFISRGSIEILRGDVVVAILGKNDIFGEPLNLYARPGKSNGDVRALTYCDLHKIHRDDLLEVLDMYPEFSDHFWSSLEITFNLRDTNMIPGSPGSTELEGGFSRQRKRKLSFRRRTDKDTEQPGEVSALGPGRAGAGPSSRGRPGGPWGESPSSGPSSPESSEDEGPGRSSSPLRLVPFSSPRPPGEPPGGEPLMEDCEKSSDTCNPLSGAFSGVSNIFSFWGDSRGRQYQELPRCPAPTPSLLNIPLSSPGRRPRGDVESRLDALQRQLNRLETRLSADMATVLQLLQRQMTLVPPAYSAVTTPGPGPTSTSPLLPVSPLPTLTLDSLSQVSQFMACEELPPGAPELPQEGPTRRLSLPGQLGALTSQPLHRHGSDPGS

On to `COc1ccc(-c2cc(C(=O)O)nc3c2c(C)nn3-c2ccccc2)cc1`, for which the CL free in data set [1] was 305 mL/min/kg; in data set [2], 173 mL/min/kg; in [3], 180 mL/min/kg.

On to `COc1ccc(-c2cc(C(=O)O)nc3c2c(C)nn3-c2ccc(C)cc2)cc1`, for which the CL free in data set [1] is 263 mL/min/kg; in data set [2] it was below 59.8 mL/min/kg; in data set [3], 182 mL/min/kg.

For the compound `Cc1nn(-c2ccccc2)c2nc(C(=O)O)cc(-c3ccc(N4CCOCC4)cc3)c12`, the CL free in data set [1] was 67 mL/min/kg; in data set [2], below 28.3 mL/min/kg; in data set [3], below 43.3 mL/min/kg; in data set [4], below 45.7 mL/min/kg.

As to `COC1CCN(c2cc(C(=O)NS(=O)(=O)N(C)C)nc3c2c(C2CCC2)nn3-c2ccc(F)cc2)CC1`, the values for the half-life in [5] and in data set [25] were 3.45 h and 5.4 h, respectively. Also, the Vdss in data set [6] was 1.37 L/kg; in data set [11] it was 1.38 L/kg. For the same compound, the CL free in data set [1] was 66.2 mL/min/kg; in [8], 333 mL/min/kg; in [16], below 24.8 mL/min/kg; in data set [4], below 12.8 mL/min/kg; in data set [21] it was 178 mL/min/kg. In data set [7], the CL was determined as 5.33 mL/min/kg. Besides, the Activity at Cytochrome P450 3A4 [9] was 4%; in [10] it was “Non-Toxic”. The half-maximal inhibitory concentration (IC50) – broadly, the point on the concentration scale where inhibition reaches its midpoint – on Sigma receptor was 0.36 µM; at Cytochrome P450 3A4 [12] it was above 100 µM; at Cytochrome P450 3A4 [17], above 100 µM. Moreover, the fraction unbound at 4 h, 5 µM was 0.02 in data set [13], 0.016 in [14] and 0.025 in data set [22]. Besides, the solubility thermodynamic at 24 h is 10.9 µg/mL (≈ 20.5 µM) in data set [15] and 9.9 µg/mL (≈ 18.7 µM) in data set [18]. In addition, the Papp A→B at 1 h, 10 µM in data set [19] amounted to 5.45 ×10⁻⁶ cm/s; in [24], 24.5 ×10⁻⁶ cm/s. The “inhibition (INH)” value in data set [20] was “Not Active”. Besides, the clearance (commonly a measure of how efficiently the substance is removed, as volume per time) in data set [23] was 3.5 mL/min/kg.

For the compound `CN(C)S(=O)(=O)NC(=O)c1cc(N2CCC(N3CCOCC3)CC2)c2c(C3CCC3)nn(-c3ccc(F)cc3)c2n1`, the CL free is 49 mL/min/kg in data set [1], 31.7 mL/min/kg in data set [16] and below 11 mL/min/kg in data set [4]. For the same compound, the CL in data set [7] was found to be 3.17 mL/min/kg.

In the case of `CS(=O)(=O)NC(=O)c1cc(N2CCC(N3CCOCC3)CC2)c2c(C3CCC3)nn(-c3ccc(F)cc3)c2n1`, the CL free in data set [1] was below 11.5 mL/min/kg. Moreover, the Activity on Cytochrome P450 3A4 [9] is given as 9%.

Compound `CS(=O)(=O)NC(=O)c1cc(-c2ccc(N3CCC(C#N)CC3)nc2)c2c(C3CCC3)nn(-c3ccccc3)c2n1` registered a CL in data set [26] of 0.41 mL/min/kg.

Turning to `O=C(O)c1cc(-c2ccc(N3CCOCC3)cc2)c2c(C3CCC3)nn(-c3ccccc3)c2n1`, the CL in [26] worked out at 3.3 mL/min/kg.

Values taken from ChEMBL document CHEMBL5335845, “Discovery of GLPG2737, a Potent Type 2 Corrector of CFTR for the Treatment of Cystic Fibrosis in Combination with a Potentiator and a Type 1 Co-corrector” (J Med Chem, 2024).
